High-throughput results (PubChem)
PRMT1 inh – PRMT1 methyltransferase inhibitors, primary screen, biochemical, fluorescence polarization | Protein arginine N-methyltransferase 1 (Homo sapiens), Q99873 | recombinant PRMT1, activity-based probe fluorescence polarization | inhibition, % at 2.79 µM | 1.3% of 370,000 active | AID 652257, 2013;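 active means inhibition above about 21% made by adding two undisclosed values, limit read from the data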
UHRF1 MBD2 ctr – UHRF1 methylated DNA binding inhibitors, primary screen, counter-screen for MBD2 inhibitor project, biochemical, TR-FRET, human UHRF1, single concentration; E3 ubiquitin-protein ligase UHRF1 (Homo sapiens), Q96T88; UHRF1 binding to methylated oligo; 0.75% of 370,000 active; inhibition, % at 4.4 µM; AID 687016, 2013; in the data active means inhibition above about 21%;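 further: UHRF1 SRA domain binding a hemimethylated CpG hairpin DNA probe; 0% = median of test compound wells and 100% = reference inhibitor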
LEDGF integ inh – blockers of LEDGF/p75-dependent integrase strand transfer – biochemical, TR-FRET, high throughput, primary screen; TR-FRET IN-LEDGF/p75 DNA integration, Eu/Cy5; inhibition, % at 3.7 µM; 0.64% of 370,000 active;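 active means inhibition above the screen-wide mean plus 3 SD, cut at about 13% in these data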;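 further: signal is the Cy5 over europium emission ratio at 671 and 618 nm; 0% = plate median of compound wells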
MBD2 inh – inhibitors of MBD2 binding to methylated DNA, primary screen, biochemical, TR-FRET, DNA-binding domain, human. Methyl-CpG-binding domain protein 2 (Homo sapiens), Q9UBB5. MBD2 binding to methylated oligonucleotide. inhibition, % at 4.4 µM. 0.31% of 370,000 active. AID 686964, 2013; in the data active means inhibition above about 13%
SIAE inh – human SIAE inhibitors, primary screen, biochemical, fluorescence polarization, FP-Rh probe, 1536-well HTS; Sialate O-acetylesterase (Homo sapiens), Q9HAT2; SIAE FP-Rh probe binding; inhibition, % at 9.66 µM; 0.69% of 370,000 active;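 active means inhibition above a cutoff: mean of compounds within the control limits plus 3 SD of those, cut at about 17% in these data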;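 further: 0% = plate median of compound wells and 100% = probe without SIAE protein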
TDP2 inh – human TDP2 enzyme inhibitors, primary screen, biochemical, epi absorbance, recombinant enzyme; Tyrosyl-DNA phosphodiesterase 2 (Homo sapiens), O95551; T5PNP hydrolysis, p-nitrophenol absorbance 415 nm; inhibition, % at 12.8 µM; 0.34% of 370,000 active; AID 720702, 2013;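 active means inhibition above the mean of all tested compounds plus 3 SD, set per campaign, cut at about 25% in these data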;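 further: 0% = DMSO with enzyme and 100% = buffer with substrate but no TDP2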
Target sequence (O95551 whole entry, looked up): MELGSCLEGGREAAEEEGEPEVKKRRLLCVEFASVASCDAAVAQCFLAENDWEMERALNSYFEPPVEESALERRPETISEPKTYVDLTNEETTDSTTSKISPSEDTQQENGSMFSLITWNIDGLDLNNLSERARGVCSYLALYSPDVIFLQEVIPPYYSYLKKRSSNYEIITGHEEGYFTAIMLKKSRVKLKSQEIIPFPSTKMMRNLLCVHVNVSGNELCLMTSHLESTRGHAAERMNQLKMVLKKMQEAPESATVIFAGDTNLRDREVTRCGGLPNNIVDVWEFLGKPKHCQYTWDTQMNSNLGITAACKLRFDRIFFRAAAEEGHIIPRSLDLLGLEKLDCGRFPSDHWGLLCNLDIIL
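System – recombinant human TDP2 · Amount – 120 nM TDP2 per well · Buffer or medium – Mg2+-containing Tris-HCl buffer, pH 7.5 · Reagent – T5PNP substrate, 5 mM · Dosing – 12.8 µM single point, 1% DMSO · Incubation – 2 h at 37 °C · Measured by – epi absorbance · Read-out basis – percent inhibition · Benchmarks – high control without enzyme, low control DMSO plus TDP2 · Repeats – singlicate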
* marks the source's active call; other numbers are inactive results. An excerpt weighted towards active compounds, which were near 3.3% of everything screened.

SMILES | PRMT1 inh | UHRF1 MBD2 ctr | LEDGF integ inh | MBD2 inh | SIAE inh | TDP2 inh
CCNC(=O)OCCN1C(=O)CCC12CCC(c1ccc(Cl)cc1)CC2 (stereo not given) | 2 | 1 | 0 | 0 | 0 | 1
O=C(CSc1ccccc1)N1CCN(S(=O)(=O)c2ccccc2)CC1 | 3 | 3 | 2 | 0 | 5 | 6
CC(C)NC(=O)[C@]1(C#N)CC(=O)N(C)[C@@H]1c1ccccc1 | 0 | 1 | 5 | 0 | 8 | 2
c1ccc2c(c1)-c1ccccc1C2N1CCOCC1 | 24* | -1 | 2 | -3 | -3 | -4
CC(C)C1=Nc2cccc3cccc(c23)N1 | 9 | -2 | 2 | -6 | 11 | 1
Cc1ccc(C(=O)Nc2nc(-c3cc(Cl)sc3Cl)cs2)cc1 | -1 | 23* | -2 | 8 | 1 | 11
C[C@H]1CCCN1c1cccc2c1S(=O)(=O)N1CC[C@@H](C1)O2 | 2 | 1 | -1 | -3 | -3 | -5
COC(=O)c1ccc2nc(-c3ccco3)c(Cc3ccc(OC)cc3C)n2c1 | 22* | 11 | 6 | 3 | 1 | 2
CC(C)CC(c1nc2ccccc2[nH]1)n1c(-c2ccccc2Br)nc2ccccc21 (stereo not given) | -1 | -1 | 1 | -6 | -6 | 7
CON=C(C(=O)NC1C(=O)N2C(C(=O)O)=C(CSc3nc(=O)c(=O)[nH]n3C)CSC12)c1csc(N)n1 (stereo not given) | 21* | 2 | 5 | 1 | -7 | -1
CC1CC(C)CN(S(=O)(=O)N2CCCC(C(=O)NCc3ccccc3Cl)C2)C1 (stereo not given) | -3 | 22* | 1 | 10 | -4 | -10
COC(=O)[C@]12C[C@H](CC(=O)NCc3cccs3)C(=O)N(Cc3ccccc3)C1=C[C@H](C(C)C)O[C@@H]2C1CC1 | 1 | 1 | 1 | 0 | 0 | -5
COC(=O)[C@]12CCCCC=C1N(Cc1ccc(OC)cc1)C(=O)[C@@H]2CC(=O)N1CCC(c2ccccc2)CC1 | 3 | -1 | -1 | 1 | -2 | 2
CC(=O)c1cccc(OCc2cc(C(=O)NC3CCN(Cc4ccccc4)CC3)no2)c1 | -1 | 21* | -4 | 9 | 1 | -3
CC(NC(=S)Nc1ccc([N+](=O)[O-])cc1)c1ccncc1 (stereo not given) | 5 | 46* | -6 | 2 | -3 | -2
CCCN1C(=O)S/C(=C/c2ccc(N3CCOCC3)o2)C1=O | 8 | 2 | 2 | -2 | -6 | 11
O=C(Nc1cccc(O)c1)C(=O)Nc1ccccn1 | 3 | 68* | 0 | 0 | -1 | -1
CC(Sc1nnc(Cc2ccccc2)o1)C(=O)NC1(C#N)CCCCC1 (stereo not given) | 4 | 24* | -10 | 2 | 4 | -2
Cc1ccccc1N1CCN(C2CCCN(C(=O)c3csc(C(C)C)n3)C2)CC1 (stereo not given) | 0 | 1 | 15* | 0 | 4 | -2
CCCC1CCC2(CC1)CCC2OC(=S)NCCc1ccc(Cl)cc1 (stereo not given) | 1 | 0 | 4 | 1 | -4 | 5
FC(F)(F)Oc1ccc(Cn2ccc3ccc(-c4ccc5ccn(Cc6ccc(OC(F)(F)F)cc6)c5c4)cc32)cc1 | 2 | -6 | 6 | -4 | 4 | 4
CCCc1nc2c(C)cc(Br)cn2c1Cc1ccccc1C(F)(F)F | 0 | 22* | 1 | 9 | 6 | -1
COC(=O)Cn1c(CCS(=O)(=O)c2ccc(C)c(C)c2)nc2ccccc21 | -1 | -4 | -2 | 2 | -6 | 1
O=C(O)Cn1c(=O)n(Cc2ccccc2)c2ccccc21 | 0 | 28* | 0 | -1 | -2 | -15
CN(CC(=O)Nc1ccc(F)cc1)C(=O)COC(=O)c1ccc(=O)n(Cc2ccccc2)n1 | 136* | -9 | 0 | -3 | 3 | 6
SMILES | PRMT1 inh | UHRF1 MBD2 ctr | LEDGF integ inh | MBD2 inh | SIAE inh | TDP2 inh
CS(=O)(=O)N(CC(=O)N1CCCCCC1)c1ccc(Cl)cc1 | -2 | 29* | 7 | -2 | 9 | 6
Cc1cc(=O)[nH]c(SCC(=O)NCc2ccc3c(c2)OCO3)n1 | -2 | -1 | -1 | -1 | 2 | -8
NC(=O)C1=CN([C@@H]2O[C@H](COP(=O)(O)OP(=O)(O)OC[C@H]3O[C@@H](n4cnc5c(N)ncnc54)[C@H](O)[C@@H]3O)[C@@H](O)[C@H]2O)C=CC1 | 4 | -2 | -6 | 0 | 1 | 7
Cc1ccn2c(Cc3ccccc3)c(-c3ccc(F)cc3)nc2c1 | 5 | 21* | -3 | 8 | 8 | 1
Clc1ccc2c(SCC3CO3)c3ccccc3nc2c1 (stereo not given) | 7 | 72* | -4 | -1 | 5 | 5
COC(=O)c1ccc(-c2ccc(/C=N/NC(=O)Cc3nnc(N)s3)o2)cc1 | 10 | 32* | -5 | -1 | -12 | -10
CCOC(=O)C(Cc1ccccc1)P(=O)(OCC)OCC (stereo not given) | 8 | -1 | -2 | 7 | 10 | 2
CC1(C)N([O-])c2cc([N+](=O)[O-])ccc2[N+]1=O | 12 | 7 | 21* | -10 | 6 | 6
CCCCNS(=O)(=O)c1ccc(OC)c2ncccc12 | -1 | 5 | 4 | -3 | 0 | -18
O=C1C(=O)N(CCN2CCOCC2)C(c2ccc([N+](=O)[O-])cc2)/C1=C(/O)c1ccc2c(c1)OCO2 (stereo not given) | 23* | -2 | 1 | -4 | 3 | -2
O[C@H](COc1ccc(Cl)cc1)CN1CCC(C(O)(c2ccccc2)c2ccccc2)CC1 | -7 | -1 | 2 | 0 | 4 | -5
Nc1ccc(C(=O)N/N=C/c2cn(Cc3ccc(F)cc3)c3ccccc23)cc1 | 4 | -3 | -5 | 4 | 16 | -6
Cc1cc(C)cc(Nc2nc(-c3ccc(S(=O)(=O)N4CCCC4)cc3)cs2)c1 | 2 | 1 | 1 | 0 | 22* | -2
CCc1ccc(Oc2c(Cl)cnn(-c3ccc(C)cc3)c2=O)cc1 | 3 | 2 | -3 | 3 | -3 | 0
COc1cccc(C(=O)n2ccc3ccc(-c4ccc5ccn(Cc6ccc(C#N)cc6)c5c4)cc32)c1 | 6 | -2 | -2 | -3 | -5 | 1
